# pIC50: −log10 of the molar value.
# How the values were obtained:
# [1] = tested on: PC-3; experiment: Cytotoxicity against human PC3 cells at 2 to 10 uM by MTT assay; assay type: functional, cell-based
# Procedure, shortened: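 PC-3 cells (ATCC, tumorigenic metastatic prostate cancer) grown in RPMI 1640 with Glutamax, 10% FBS and 1% penicillin–streptomycin. Seeded at 5·10³ cells/well in complete medium and incubated overnight at 37 °C, 5% CO₂ before compound addition. MTT formazan absorbance read at 570 nm. Percentage viable cells relative to untreated controls used to derive IC50.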
# [2] = Toxicity against human RWPE1 cells at 2 to 10 uM by MTT assay; assay type: cell-based, RWPE-1; details: read-out: LD50 (the source's name)
# Procedure, shortened: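 Non-tumorigenic human prostate RWPE-1 cells (ATCC) kept in keratinocyte-SFM supplemented with 1% FBS and 1% penicillin–streptomycin. MTT read-out as formazan absorbance at 570 nm. Viability expressed as percentage of untreated control cells and used to derive IC50.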
Compound,pIC50 [1],CC50 [2]
CC[Se]/C(=N\C(=O)c1ccccc1)NC(=O)c1ccccc1,< 5.00,
CS/C(=N\C(=O)c1cccnc1Cl)NC(=O)c1cccnc1Cl,< 5.00,
C[Se]/C(=N\C(=O)c1ccc(Cl)nc1)NC(=O)c1ccc(Cl)nc1,5.04,> 10 µM
CC(C)[Se]/C(=N\C(=O)c1ccccc1)NC(=O)c1ccccc1,< 5.00,
COc1cc(OC)cc(C(=O)/N=C(/NC(=O)c2cc(OC)cc(OC)c2)[Se]C)c1,5.19,
CS/C(=N\C(=O)c1ccccc1)NC(=O)c1ccccc1,< 5.00,
CS/C(=N\C(=O)c1ccc(Cl)cc1)NC(=O)c1ccc(Cl)cc1,< 5.00,
C[Se]/C(=N\C(=O)c1ccc(Cl)cc1)NC(=O)c1ccc(Cl)cc1,5.12,
C[Se]/C(=N\C(=O)c1ccc(C)cc1)NC(=O)c1ccc(C)cc1,5.73,> 10 µM
CC(C)[Se]/C(=N\C(=O)c1ccc(Cl)cc1)NC(=O)c1ccc(Cl)cc1,< 5.00,
C[Se]/C(=N\C(=O)c1ccc([N+](=O)[O-])cc1)NC(=O)c1ccc([N+](=O)[O-])cc1,< 5.00,
C[Se]/C(=N\C(=O)c1ccc(C#N)cc1)NC(=O)c1ccc(C#N)cc1,< 5.00,
CS/C(=N\C(=O)c1ccc(C)cc1)NC(=O)c1ccc(C)cc1,< 5.00,
C[Se]/C(=N\C(=O)c1ccc(C(F)(F)F)cc1)NC(=O)c1ccc(C(F)(F)F)cc1,< 5.00,
C[Se]/C(=N\C(=O)c1ccc(C(C)(C)C)cc1)NC(=O)c1ccc(C(C)(C)C)cc1,< 5.00,
C[Se]/C(=N\C(=O)c1ccccc1)NC(=O)c1ccccc1,5.60,4.1 µM
COc1cc(OC)cc(C(=O)/N=C(/NC(=O)c2cc(OC)cc(OC)c2)[Se]C(C)C)c1,< 5.00,
C[Se](=O)O [METHYLSELENINIC ACID],5.08,
